Results reported in ChEMBL document CHEMBL4725498, “Synthesis and Biological Evaluations of Electrophilic Steroids Inspired by the Taccalonolides” (ACS Med Chem Lett, 2020).
Active and inactive are the calls of the source. The rule behind the calls is not given here.

How the values were obtained:
HeLa [1] = test: Antiproliferative activity against human HeLa cells assessed as growth inhibition measured after 48 hrs by sulforhodamine B assay; type: functional
Method in brief: (§1)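 HeLa cells exposed to compound for 48 h, then growth measured by sulforhodamine B (SRB) staining. GI50 (50% growth inhibition), TGI (total growth inhibition) and LC50 (50% cytotoxicity) were read from concentration–response data. Values are average ± SEM, n = 3–5.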

HeLa [2] = test: Cytotoxicity against human HeLa cells assessed as reduction in cell viability measured after 48 hrs by sulforhodamine B assay; type: functional; conditions: read-out: LC50 (the source's name); method in brief: as §1
Sus scrofa = organism: Sus scrofa; test: Inhibition of porcine brain tubulin polymerization assessed as reduction in rate and extent of tubulin polymerization at 20 uM by turbidimetric assay
Method in brief: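 Purified porcine brain tubulin (20 μM) was incubated with 20 μM compound or DMSO vehicle. Polymerization was monitored turbidimetrically after shift to 37 °C.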

HCC1937 = test: Cytotoxicity against human HCC1937 cells assessed as reduction in cell viability measured after 48 hrs by sulforhodamine B assay; type: functional; conditions: read-out: LC50 (the source's name)
Method in brief: (§2)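 Breast lines were tested in a 48 h SRB assay: four molecularly diverse triple-negative lines plus nontumorigenic MCF 10A, with MCF 10A tested up to 50 μM. LC50 values came from concentration–response curves. Complete cytotoxicity was taken as the concentration giving full cell kill after 48 h incubation.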

BT-549 = test: Cytotoxicity against human BT-549 cells assessed as reduction in cell viability measured after 48 hrs by sulforhodamine B assay; type: functional; conditions: read-out: LC50 (the source's name); method in brief: as §2
MDA-MB-231 = test: Cytotoxicity against human MDA-MB-231 cells assessed as reduction in cell viability measured after 48 hrs by sulforhodamine B assay; type: functional; method in brief: as §2
[3] = Selectivity index, ratio of LC50 for human HeLa cells to LC50 for human HCC1937 cells measured after 48 hrs by sulforhodamine B assay; type: functional
MDA-MB-453 = test: Cytotoxicity against human MDA-MB-453 cells assessed as reduction in cell viability measured after 48 hrs by sulforhodamine B assay; type: functional; method in brief: as §2
SK-OV-3 [4] = test: Antiproliferative activity against human SKOV3 cells assessed as reduction in cell growth at 0.01 to 10 uM incubated for 48 hrs by SRB assay; type: functional, cell-based; conditions: dose microM 0.01-10, time 48.0 hrs
Tubulin (Homo sapiens) = Tubulin (Homo sapiens) (UniProt P68371+Q9H4B7+P0DPH7+P68366+Q13509+Q71U36+P04350+Q3ZCM7+P07437+P68363+Q9BQE3+Q6PEY2+Q13885+Q9BVA1+Q9BUF5); test: Induction of microtubule stabilization in human BT-549 cells assessed as bundling of microtubule network at 1 microM incubated for 6 hrs by indirect immunofluorescence assay; type: cell-based
Method in brief: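 BT-549 cells were treated for 6 h with compound or DMSO vehicle. Microtubules were then visualised by immunofluorescence with a β-tubulin antibody, scoring microtubule loss or bundling.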

SK-OV-3 [5] = test: Antiproliferative activity against human SKOV3-M6/6 cells assessed as reduction in cell growth at 0.01 to 10 uM incubated for 48 hrs by SRB assay; type: functional, cell-based; conditions: dose microM 0.01-10, time 48.0 hrs
OVCAR-5 = test: Antiproliferative activity against human OVCAR-5 cells assessed as reduction in cell growth at 0.01 to 10 uM incubated for 48 hrs by SRB assay; type: functional, cell-based; conditions: dose microM 0.01-10, time 48.0 hrs
[6] = Selectivity ratio of antiproliferative activity against human SKOV3-M6/6 cells transfected with MDR1 to antiproliferative activity against human SKOV3 cells measured after 48 hrs by sulforhodamine B assay; type: functional
ES2 = test: Antiproliferative activity against human ES-2 cells assessed as reduction in cell growth at 0.01 to 10 uM incubated for 48 hrs by SRB assay; type: functional, cell-based; conditions: dose microM 0.01-10, time 48.0 hrs

| Compound | GI50 (HeLa [1]) [nM] | TGI (HeLa [1]) [nM] | CC50 (HeLa [2]) [nM] | also measured |
| --- | --- | --- | --- | --- |
| C[C@]12CC[C@H]3[C@@H](CC[C@H]4C[C@@H]5O[C@@H]5C[C@@]43C)[C@@H]1[C@H](O)[C@H]1O[C@H]12 | > 50000 | > 50000 | > 50000 | – |
| C[C@]12C[C@H]3O[C@H]3C[C@@H]1C(=O)C[C@H]1[C@@H]3[C@@H]4O[C@@H]4C(=O)[C@@]3(C)CC[C@@H]12 | 2060 | 2660 | 3700 | – |
| CC(C)(C)OC(=O)N1[C@@H]2C[C@@]3(C)[C@@H](CC[C@H]4[C@@H]5[C@@H]6O[C@@H]6C(=O)[C@@]5(C)CC[C@@H]43)C[C@@H]21 | 640 | 680 | 730 | – |
| C[C@]12C[C@H]3O[C@H]3C[C@@H]1C(=O)C[C@@H]1[C@@H]2CC[C@]2(C)C(=O)C=C[C@@H]12 | 760 | 1280 | 2040 | inhibition (Sus scrofa): Active |
| CO[C@@H]1CC(=O)[C@@]2(C)CC[C@H]3[C@@H](CC(=O)[C@H]4C[C@@H]5O[C@@H]5C[C@@]43C)[C@H]12 | > 50000 | > 50000 | > 50000 | – |
| C[C@]12CC=CC[C@@H]1[C@@H](O)C[C@@H]1[C@@H]2CC[C@]2(C)C(=O)C=C[C@@H]12 | 277 | 410 | 700 | – |
| C[C@]12CC[C@H](O)C[C@@H]1CC[C@H]1[C@@H]3[C@@H]4O[C@@H]4C(=O)[C@@]3(C)CC[C@@H]12 | 1300 | 1800 | 2200 | CC50 (HCC1937): 820 nM; CC50 (BT-549): 1430 nM; LC50 (concentration killing 50% of cells) (MDA-MB-231): 1400 nM; RatioLC50 [3]: 2; LC50 (concentration killing 50% of cells) (MDA-MB-453): 1080 nM |
| C[C@]12C[C@H]3O[C@H]3C[C@@H]1CC[C@@H]1[C@@H]2CC[C@]2(C)[C@@H]3O[C@@H]3C[C@@H]12 | > 50000 | > 50000 | > 50000 | – |
| CO[C@@H]1CC(=O)[C@@]2(C)CC[C@H]3[C@@H](C[C@H](O)[C@H]4CC=CC[C@@]43C)[C@H]12 | 17500 | 30100 | 48100 | – |
| C[C@]12C[C@@H]3N[C@@H]3C[C@@H]1CC[C@H]1[C@@H]3[C@@H]4O[C@@H]4C(=O)[C@@]3(C)CC[C@@H]12 | 470 | 750 | 1420 | – |
| CO[C@@H]1CC(=O)[C@@]2(C)CC[C@H]3[C@@H](C[C@H](O)[C@H]4C[C@@H]5O[C@@H]5C[C@@]43C)[C@H]12 | > 50000 | > 50000 | > 50000 | – |
| C[C@]12C[C@H]3O[C@H]3C[C@@H]1CC[C@@H]1[C@@H]2CC[C@]2(C)C(=O)CC[C@@H]12 | 19200 | 29800 | 43400 | – |
| C[C@]12CC=CC[C@@H]1[C@@H](O)C[C@H]1[C@@H]3[C@@H]4O[C@@H]4C(=O)[C@@]3(C)CC[C@@H]12 | 710 | 930 | 1320 | – |
| Cc1ccc(S(=O)(=O)N2[C@@H]3C[C@@]4(C)[C@@H](CC[C@H]5[C@@H]6[C@@H]7O[C@@H]7C(=O)[C@@]6(C)CC[C@@H]54)C[C@@H]32)cc1 (some centres not stated) | 450 | 540 | 660 | CC50 (HCC1937): 760 nM; CC50 (BT-549): 260 nM; inhibition (Sus scrofa): inactive; LC50 (concentration killing 50% of cells) (MDA-MB-231): 470 nM; LC50 (concentration killing 50% of cells) (MDA-MB-453): 350 nM |
| C[C@]12CCC(=O)C[C@@H]1CC[C@H]1[C@@H]3[C@@H]4O[C@@H]4C(=O)[C@@]3(C)CC[C@@H]12 | 1000 | 1400 | 1900 | CC50 (HCC1937): 700 nM; CC50 (BT-549): 1340 nM; LC50 (concentration killing 50% of cells) (MDA-MB-231): 1230 nM; RatioLC50 [3]: 2; LC50 (concentration killing 50% of cells) (MDA-MB-453): 1010 nM |
| C[C@]12C[C@H]3O[C@H]3C[C@@H]1[C@@H](O)C[C@H]1[C@@H]3[C@@H]4O[C@@H]4C(=O)[C@@]3(C)CC[C@@H]12 | 2010 | 2500 | 3290 | – |
| C[C@]12C[C@H]3O[C@H]3C[C@@H]1CC[C@@H]1[C@@H]2CC[C@]2(C)[C@@H]3O[C@@H]3C(=O)[C@@H]12 | 34700 | > 50000 | > 50000 | – |
| CC(=O)O[C@H]1C(=O)[C@@]2(C)[C@H]([C@H](OC(=O)c3ccccc3)[C@]3(O)C[C@H](OC(=O)[C@H](O)[C@@H](NC(=O)c4ccccc4)c4ccccc4)C(C)=C1C3(C)C)[C@]1(OC(C)=O)CO[C@@H]1C[C@@H]2O [PACLITAXEL] | – | – | – | Activity (SK-OV-3 [4]): Active; Activity (Tubulin (Homo sapiens)): Active; Activity (SK-OV-3 [5]): Active; Activity (OVCAR-5): Active; Ratio [6]: 25; Activity (ES2): Active |
| C[C@]12CCC(=O)C[C@@H]1CC[C@@H]1[C@@H]2CC[C@]2(C)C(=O)C=C[C@@H]12 | 380 | 750 | 1270 | – |
| C[C@]12CC=CC[C@@H]1C(=O)C[C@H]1[C@@H]3[C@@H]4O[C@@H]4C(=O)[C@@]3(C)CC[C@@H]12 | 820 | 1090 | 1570 | – |
| C[C@]12C[C@H]3O[C@H]3C[C@@H]1CC[C@H]1[C@@H]3[C@@H]4O[C@@H]4C(=O)O[C@@]3(C)CC[C@@H]12 | 28200 | > 50000 | > 50000 | – |
| C[C@]12CC=CC[C@@H]1CC[C@H]1[C@@H]3[C@@H]4O[C@@H]4C(=O)[C@@]3(C)CC[C@@H]12 | 700 | 1000 | 1480 | – |
| C[C@]12C[C@H]3O[C@H]3C[C@@H]1CC[C@@H]1[C@@H]2CC[C@]2(C)C(=O)C=C[C@@H]12 | 310 | 510 | 860 | CC50 (HCC1937): 1780 nM; CC50 (BT-549): 450 nM; inhibition (Sus scrofa): Active; CC50 (MDA-MB-231; read-out: LC50 (the source's name)): 1580 nM |
| CO[C@@H]1CC(=O)[C@@]2(C)CC[C@H]3[C@@H](CC(=O)[C@H]4CC=CC[C@@]43C)[C@H]12 | 19400 | 35500 | > 50000 | – |
| C[C@]12CC=CC[C@@H]1C(=O)C[C@@H]1[C@@H]2CC[C@]2(C)C(=O)C=C[C@@H]12 | 760 | 980 | 1290 | – |
| CC(=O)O[C@H]1[C@H]2[C@H]([C@@H]3[C@@H](O)[C@@H]4[C@H]([C@H](C)[C@H]5O[C@]56OC(=O)[C@@](C)(O)[C@]46C)[C@@]3(C)[C@H]1OC(C)=O)[C@@H](O)C(=O)[C@H]1C[C@@H]3O[C@@H]3[C@H](OC(C)=O)[C@]21C | – | – | – | Activity (SK-OV-3 [4]): Active; Activity (SK-OV-3 [5]): Active; Activity (OVCAR-5): Active; Activity (ES2): Active |
| C[C@]12C[C@H]3O[C@H]3C[C@@H]1[C@@H](O)C[C@@H]1[C@@H]2CC[C@]2(C)C(=O)C=C[C@@H]12 | 1180 | 1620 | 2370 | inhibition (Sus scrofa): Active |
| C[C@]12C[C@H]3O[C@H]3C[C@@H]1CC[C@@H]1[C@@H]2CC[C@]2(C)C=CC(=O)[C@@H]12 | 9200 | 12800 | 18200 | – |
| C[C@]12CC[C@H](O)C[C@@H]1CC[C@@H]1[C@@H]2CC[C@]2(C)C(=O)C=C[C@@H]12 | 420 | 770 | 1180 | – |
